Results gathered from unrelated publications.
Each line is one published result; the experiments were not run side by side.

Cc1[nH]c(C)c(S(=O)(=O)Nc2ccc(S(F)(F)(F)(F)F)c(Cl)c2)c1C(=O)N1CCC(F)(F)C1
microsomal CLint (metabolic stability; mouse, liver microsomes): 25.4 µL/min/mg

NCCOCC(=O)N1CCCC(C(=O)NCc2nc(-c3ccc(-c4ccc(F)cc4)cc3)cs2)C1 (stereo not drawn)
Vd (rat, plasma; intravenous, 1 mg/kg): 26 L/kg

Cc1[nH]c(C)c(S(=O)(=O)Nc2ccc(S(=O)(=O)F)c(Cl)c2)c1C(=O)N1CCC(F)(F)C1
microsomal CLint (metabolic stability; mouse, liver microsomes): 21.8 µL/min/mg

C/C=C1/CN2CC[C@@]34c5cc(O)ccc5N(C)[C@]35OC[C@@]4(C(=O)OC)[C@H]1C[C@H]25
Vd (male Sprague-Dawley rat, plasma; intravenous, 1 mg/kg): 10.2 L/kg

Cl.Cn1c(=O)n(CCCCN2CCC3(CC2)OCc2ccccc23)c2ccccc21
Vd (male Sprague-Dawley rat, plasma; intravenous, 5 mg/kg): 8.4 L/kg

O=C1NC2(CCC2)C(=O)N1c1ccc(F)c(C(F)(F)F)c1
microsomal CLint (metabolic stability; mouse, liver microsomes): 42 µL/min/mg

CC[C@H](C)CCCCC(=O)N[C@@H](CCN)C(=O)N[C@H](C(=O)N[C@@H](CCN)C(=O)N[C@H]1CCNC(=O)[C@H]([C@@H](C)O)NC(=O)[C@H](CCN)NC(=O)[C@H](CCN)NC(=O)[C@H](CC(C)C)NC(=O)[C@@H](CC(C)C)NC(=O)[C@H](CCN)NC1=O)[C@@H](C)O
Vd (male Sprague-Dawley rat, plasma; intravenous, 5 mg/kg): 0.736 L/kg

CC(C)CC(=O)OC[C@H]1O[C@@](C#N)(c2ccc3c(N)ncnn23)[C@H](O)[C@@H]1O
hepatocyte CLint (metabolic stability; mouse, hepatocytes; 5 µM): > 318 µL/min/10⁶ cells

CC1(CC(F)(F)F)NC(=O)N(c2ccc(F)c(C(F)(F)F)c2)C1=O (stereo not drawn)
microsomal CLint (metabolic stability; mouse, liver microsomes): < 7 µL/min/mg
